Activity calls are given as the source filed them.
Tests used:
[1] = biological target: Delta-type opioid receptor (Mus musculus, UniProt P32300); assay: Agonist activity at delta opioid receptor in mouse vas deferens assessed as inhibition of electrically-induced twitches; type: functional, tissue-based
In short: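 MVD: paired rectangular pulses (1-ms width, 100-ms apart, 9 V/cm, supramaximal) every 10 s; isometric twitch recording; dose–response curves, IC50 read graphically; mean of five to eight measurements.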

Mu-type opioid receptor [2] = biological target: Mu-type opioid receptor (Cavia porcellus, UniProt P97266); assay: Agonist activity at mu opioid receptor in guinea pig ileum assessed as inhibition of electrically-induced twitches; type: functional, tissue-based
In short: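 GPI: twitches evoked at 0.1 Hz, 50 V, 0.5-ms pulse width; isometric recording; dose–response curves with IC50 derived graphically; arithmetic mean of five to eight measurements.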

[3] = Distribution coefficient, log D in octanol and […] at pH 7.4; type: physicochemical
In short: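 Shake-flask: 50 µg peptide in pre-equilibrated 0.05 M Hepes/0.1 M NaCl pH 7.4 with octanol, vortexed 2 min, centrifuged; both phases quantified by RP-HPLC; D = octanol/buffer ratio; triplicate.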

[4] = Half life in mouse serum; type: ADME, cell-free
In short: (§1)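 Peptides at 500 µM final in 15% mouse brain homogenate (washed) or 100% mouse serum, 2.3 mg/mL protein, 50 mM Tris pH 7.4, 37 °C; sampled 0–300 min in triplicate; stopped with acetonitrile, acidified, centrifuged, remaining peptide by RP-HPLC.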

Mu-type opioid receptor [5] = biological target: Mu-type opioid receptor (Rattus norvegicus, UniProt P33535); assay: Binding affinity to mu opioid receptor in rat brain synaptosome membrane by radioligand binding assay; type: cell membranes
In short: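 Competition vs [3H]Tyr-D-Ala-Gly-MePhe-Gly-ol (DAMGO-type mu ligand) 0.5 nM, 1 h, on rat brain synaptosomal membranes (300–500 µg/mL protein) in 50 mM Tris–HCl pH 7.4; nonspecific binding with 10 µM naloxone; duplicates, repeated at least three times.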

[6] = biological target: Delta-type opioid receptor (Rattus norvegicus, UniProt P33533); assay: Binding affinity to delta opioid receptor in rat brain synaptosome membrane by radioligand binding assay; type: cell membranes
In short: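 Displacement of [3H]Tyr-c[D-Pen-Gly-Phe-D-Pen]-OH 1 nM, 3 h incubation, rat brain synaptosomal membranes (300–500 µg/mL protein), 50 mM Tris–HCl pH 7.4; 10 µM naloxone defines nonspecific binding; duplicate assays, at least three repeats.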

[7] = Half life in mouse brain; type: ADME, tissue-based; in short: as §1
[8] = Protein binding to BSA; type: ADME, Bos taurus; details: cattle, isolated protein
In short: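 Peptides in mammalian Ringer's solution with 10 g/L BSA and 3.9% dextran, pH 7.4, 37 °C; ultrafiltration (30 kDa cut-off, 2000g, 10 min); total and free peptide by RP-HPLC; % bound = (T−F)/T×100; triplicate.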

Mus musculus = assay: Antinociceptive activity in mouse at 30 mg/kg, sc by tail flick test; type: functional, organism-based; design: dose 30 mg/kg
In short: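 Mice given 30 mg/kg sc (100 µL); 50 °C warm-water tail-flick, baseline responders under 5 s kept, 10 s cut-off; latencies at 5–60 min post-dose; %MPE = 100·(TL−CL)/(10−CL); saline control; six to eight mice per group, mean with SEM.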

Sequence of Delta-type opioid receptor (Mus musculus, UniProt P32300) (P32300 whole entry): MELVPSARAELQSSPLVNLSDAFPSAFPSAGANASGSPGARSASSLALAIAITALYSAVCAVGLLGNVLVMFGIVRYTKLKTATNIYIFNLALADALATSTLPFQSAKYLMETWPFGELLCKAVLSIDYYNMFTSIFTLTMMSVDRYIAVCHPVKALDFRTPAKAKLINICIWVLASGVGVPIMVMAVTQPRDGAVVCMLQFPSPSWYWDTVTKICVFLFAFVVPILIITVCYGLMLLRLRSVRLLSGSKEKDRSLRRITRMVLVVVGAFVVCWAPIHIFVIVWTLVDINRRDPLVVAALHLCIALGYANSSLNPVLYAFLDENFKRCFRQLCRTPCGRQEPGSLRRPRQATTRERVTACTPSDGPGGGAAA
Sequence of Mu-type opioid receptor (Rattus norvegicus, UniProt P33535) (P33535 whole entry): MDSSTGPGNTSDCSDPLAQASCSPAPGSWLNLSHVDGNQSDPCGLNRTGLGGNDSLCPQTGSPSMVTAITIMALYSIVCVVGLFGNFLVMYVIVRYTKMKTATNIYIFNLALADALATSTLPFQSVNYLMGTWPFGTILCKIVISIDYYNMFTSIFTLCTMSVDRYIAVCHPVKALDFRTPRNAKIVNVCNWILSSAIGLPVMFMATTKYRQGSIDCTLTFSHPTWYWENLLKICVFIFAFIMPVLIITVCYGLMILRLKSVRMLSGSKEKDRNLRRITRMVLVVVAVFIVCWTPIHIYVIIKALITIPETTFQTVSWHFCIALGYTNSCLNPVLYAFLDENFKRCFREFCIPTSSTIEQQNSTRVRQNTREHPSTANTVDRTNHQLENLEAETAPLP
Sequence of Delta-type opioid receptor (Rattus norvegicus, UniProt P33533) (P33533 whole entry): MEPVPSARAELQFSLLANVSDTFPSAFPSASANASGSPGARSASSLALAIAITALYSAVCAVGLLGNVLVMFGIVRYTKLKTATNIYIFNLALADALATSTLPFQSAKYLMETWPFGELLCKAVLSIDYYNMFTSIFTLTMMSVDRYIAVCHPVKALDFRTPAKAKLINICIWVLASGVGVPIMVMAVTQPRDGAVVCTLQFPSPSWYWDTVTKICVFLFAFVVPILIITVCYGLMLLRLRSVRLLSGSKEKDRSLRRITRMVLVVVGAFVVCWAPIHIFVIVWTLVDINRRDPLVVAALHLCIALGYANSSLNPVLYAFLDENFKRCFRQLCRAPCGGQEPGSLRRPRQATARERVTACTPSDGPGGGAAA
Sequence of Mu-type opioid receptor (Cavia porcellus, UniProt P97266) (P97266 whole entry): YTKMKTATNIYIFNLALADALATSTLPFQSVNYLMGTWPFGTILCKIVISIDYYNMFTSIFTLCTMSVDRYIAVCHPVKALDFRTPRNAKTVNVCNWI

| SMILES | IC50 [1] [µM] | IC50 (Mu-type opioid receptor [2]) [µM] | logD [3] | half-life [4] [h] | Ki (Mu-type opioid receptor [5]) [µM] | Ki [6] [µM] | half-life [7] [h] | Activity [8] [%] | Activity (Mus musculus) |
| --- | --- | --- | --- | --- | --- | --- | --- | --- | --- |
| COc1ccc(C[C@H](N=C(N)N)C(=O)N2CCC[C@@H]2C(=O)NCC(=O)N[C@@H](Cc2c[nH]c3ccccc23)C(=O)N[C@@H](Cc2ccccc2)C(N)=O)cc1 | > 10 | > 1 | 0.78 | 2.75 | 1.06 | > 10 | 7.45 | 45.15 | – |
| COc1ccc(C[C@H](N=C(N)N)C(=O)N2CCC[C@H]2C(=O)N[C@@H](Cc2c[nH]c3ccccc23)C(=O)N[C@@H](Cc2ccccc2)C(N)=O)cc1 | 1.34 | 0.988 | 0.21 | 0.522 | 0.792 | 4.79 | 4.3 | 40.58 | – |
| COc1ccc(C[C@H](N=C(N)N)C(=O)N2CCC[C@H]2C(=O)N[C@@H](Cc2c[nH]c3ccccc23)C(=O)N[C@@H](Cc2ccc(Cl)cc2)C(N)=O)cc1 | 1.29 | 0.845 | 1.33 | 0.803 | 0.538 | 1.37 | 3.17 | 65.57 | – |
| COc1ccc(C[C@H](NC(=N)N)C(=O)N2CCC[C@@H]2C(=O)NCC(=O)N[C@@H](Cc2c[nH]c3ccccc23)C(=O)N[C@@H](Cc2ccc(Cl)cc2)C(N)=O)cc1 | > 10 | > 1 | 1.64 | 3.6 | 0.919 | 1.48 | 6.82 | 62.52 | Active |

From ChEMBL document CHEMBL1146349, “Endomorphin-1 analogs with enhanced metabolic stability and systemic analgesic activity: design, synthesis, and pharmacological characterization” (Bioorg Med Chem, 2007)
